In ChEMBL document CHEMBL1140207, “A small molecule inhibitor, 1,2,4,5-benzenetetraamine tetrahydrochloride, targeting the y397 site of focal adhesion kinase decreases tumor growth” (J Med Chem, 2008):
Calls of active or inactive are those of the source. The calls are words filed in the database; no cut-off is given here.

Tested on: C8161
Assay: Cytotoxicity against human C8161 cells assessed as decrease in cell viability at 100 uM after 24 hrs by MTT assay
Type: functional, cell-based
Summary of the method: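 Cells from breast cancer and melanoma lines were exposed to compound for 24 h and viability was read by MTT assay. A reference FAK inhibitor served as the control.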

SMILES | Activity
O=S1(=O)N2CN3CCN(C2)CN1C3 | Active
Brc1ccc(C[N+]23CN4CN(CN(C4)C2)C3)cc1 | Active
